Measured values from ChEMBL document CHEMBL1139179, “5-Alkynyl-2'-deoxyuridines: chromatography-free synthesis and cytotoxicity evaluation against human breast cancer cells” (Bioorg Med Chem, 2007).

Assays:
MCF7 [1] = assay: Cytotoxicity against human MCF7 cells after 96 hrs; conditions: MCF7, 96 h
MDA-MB-231 = assay: Cytotoxicity against human MDA-MB-231 cells after 72 hrs; assay type: functional, cell-based; conditions: MDA-MB-231, 72 h
In short: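 MDA-MB-231 cells (100 μL at 5000 cells/mL) grown 72 h at 37 °C, 5% CO2, then given graded concentrations (six replicates) for a further 72 h. Glutardialdehyde fixation, 0.02 M crystal violet staining, 70% ethanol elution, absorbance at 590 nm. A day-0 biomass plate was subtracted and the control taken as 100%. IC50 is 50% proliferation inhibition, mean of at least two independent runs.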

MCF7 [2] = assay: Cytotoxicity against human MCF7 cells after 72 hrs; assay type: functional, cell-based; conditions: MCF7, 72 h

| Structure (SMILES) | IC50 (MCF7 [1]) | IC50 (MDA-MB-231) | IC50 (MCF7 [2]) |
| --- | --- | --- | --- |
| CCCCCc1ccc(C#Cc2cn([C@H]3C[C@H](O)[C@@H](CO)O3)c(=O)[nH]c2=O)cc1 | 37 µM | 29.2 µM | – |
| C[Si](C)(C)C#Cc1cn([C@H]2C[C@H](O)[C@@H](CO)O2)c(=O)[nH]c1=O | 1.6 µM | 4.2 µM | – |
| Cc1ccc(C#Cc2cn([C@H]3C[C@H](O)[C@@H](CO)O3)c(=O)[nH]c2=O)cc1 | – | > 50 µM | 0.9 µM |
| O=c1[nH]c(=O)n([C@H]2C[C@H](O)[C@@H](CO)O2)cc1C#CC1(O)CCCCC1 | > 50 µM | > 50 µM | – |
| O=c1[nH]c(=O)n([C@H]2C[C@H](O)[C@@H](CO)O2)cc1C#CC1CC1 | > 50 µM | > 50 µM | – |
| CC(C)(C)c1ccc(C#Cc2cn([C@H]3C[C@H](O)[C@@H](CO)O3)c(=O)[nH]c2=O)cc1 | 9.5 µM | > 50 µM | – |
| CCCC#Cc1cn([C@H]2C[C@H](O)[C@@H](CO)O2)c(=O)[nH]c1=O | > 50 µM | > 50 µM | – |
| C#Cc1cn([C@H]2C[C@H](O)[C@@H](CO)O2)c(=O)[nH]c1=O | 0.4 µM | 4.4 µM | – |
| O=c1[nH]cc(F)c(=O)[nH]1 [FLUOROURACIL] | – | 9.6 µM | 4.8 µM |
